Laboratory results from ChEMBL document CHEMBL5653624 (Biochem Pharmacol, 2016).
The source made the active and inactive calls. No cut-off for these calls is given here.

Legend:
[1] = test system: RAW264.7; assay: Antiinflammatory activity in LPS/IFNgamma-stimulated mouse RAW264.7 cells assessed as effect on HDAC3 mRNA expression preincubated for 20 hrs followed by LPS/IFNgamma stimulation and measured after 4 hrs by RT-qPCR analysis; format: functional, cell-based; conditions: time 24.0 hrs
[2] = test system: HASMC; assay: Cytotoxicity against HASMC cells assessed as reduction in cell viability at 2 uM measured after 20 hrs by MTS assay; format: toxicity, cell-based; conditions: human
Method in brief: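 MTS viability assay. RAW 264.7 cells seeded at 25,000 cells/cm2; HBE and hASM cells at 70% confluency and serum-starved for 24 h. Exposure for 20 h with LPS/IFNγ stimulation. MTS reagent added for 1 h at 37 °C in the dark, absorbance read at 490 nm. LPS/IFNγ-stimulated cells without inhibitor set at 100%.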

[3] = test system: RAW264.7; assay: Antiinflammatory activity in mouse RAW264.7 cells assessed as down regulation of LPS/IFNgamma-induced IL-12b gene expression at 1 uM preincubated for 20 hrs followed by LPS/IFNgamma stimulation and measured after 4 hrs by RT-qPCR analysis; format: functional, cell-based; conditions: time 24.0 hrs
Method in brief: (§1)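 RAW 264.7 macrophages in DMEM/10% FBS received 1 μM RGFP966 for 20 h, with LPS/IFNγ for the last 4 h. Washed with cold DPBS, total RNA isolated, integrity checked by 28S/18S. RT-qPCR by comparative Ct (2−ΔΔCt), fold change versus LPS/IFNγ control. Mean ± SD of 3–5 independent experiments.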

[4] = biological target: T1, Histone deacetylase 3 (Mus musculus) (UniProt O88895); assay: Inhibition of HDAC3 in mouse RAW264.7 cells assessed as effect on LPS/IFNgamma-induced NF-kappaB p65 nuclear translocation preincubated for 20 hrs followed by LPS/IFNgamma stimulation and measured after 1 hr by immunofluorescence microscopy; format: cell-based
T1 sequence (whole entry): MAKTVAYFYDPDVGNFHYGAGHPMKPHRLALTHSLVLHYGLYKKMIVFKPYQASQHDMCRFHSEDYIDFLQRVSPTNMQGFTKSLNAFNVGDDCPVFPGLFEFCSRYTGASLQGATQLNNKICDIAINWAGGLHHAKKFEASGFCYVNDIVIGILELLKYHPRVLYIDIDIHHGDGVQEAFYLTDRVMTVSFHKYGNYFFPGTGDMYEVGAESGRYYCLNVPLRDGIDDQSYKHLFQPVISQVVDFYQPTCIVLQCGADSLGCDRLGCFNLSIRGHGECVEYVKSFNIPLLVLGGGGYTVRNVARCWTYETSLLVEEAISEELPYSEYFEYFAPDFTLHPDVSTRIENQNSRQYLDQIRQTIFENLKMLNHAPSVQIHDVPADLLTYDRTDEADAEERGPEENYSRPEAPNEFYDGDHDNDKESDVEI
Method in brief: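 RAW 264.7 seeded at 20,000 cells/cm2, 1 μM inhibitor 20 h then 1 h LPS/IFNγ; fixed 4% formaldehyde, permeabilized 0.25% Triton X-100, blocked 5% BSA; rabbit anti-p65 (1:250, 2 h 4 °C) with AlexaFluor488 secondary, Hoechst nuclei; confocal imaging at identical settings; 3 independent experiments.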

[5] = biological target: T1, Histone deacetylase 3 (Mus musculus); assay: Effect on HDAC3 nuclear localization in LPS/IFNgamma-stimulated mouse RAW264.7 cells preincubated for 20 hrs followed by LPS/IFNgamma stimulation and measured after 1 hr by Hoechst staining based confocal laser scanning microscopy; format: cell-based
Method in brief: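 RAW 264.7 cells at 20,000 cells/cm2 received 1 μM RGFP966 for 20 h, then 1 h LPS/IFNγ. Fixed in 4% formaldehyde, permeabilized with 0.25% Triton X-100, blocked with 5% BSA. Primary antibodies 2 h at 4 °C, AlexaFluor secondaries 1 h, Hoechst nuclear stain. Confocal imaging at 630×; 4 independent experiments.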

[6] = biological target: T1, Histone deacetylase 3 (Mus musculus); assay: Inhibition of HDAC3 in mouse RAW264.7 cells assessed as effect on LPS/IFNgamma-induced NF-kappaB p65 acetylation level preincubated for 20 hrs followed by LPS/IFNgamma stimulation and measured after 1 hr by Western blot analysis
[7] = test system: RAW264.7; assay: Antiinflammatory activity in mouse RAW264.7 cells assessed as effect on LPS/IFNgamma-induced iNOS gene expression at 1 uM preincubated for 20 hrs followed by LPS/IFNgamma stimulation and measured after 4 hrs by RT-qPCR analysis; format: functional, cell-based; conditions: time 24.0 hrs; method in brief: as §1
[8] = biological target: T1, Histone deacetylase 3 (Mus musculus); assay: Inhibition of HDAC3 in mouse RAW-Blue cells assessed as reduction in LPS/IFNgamma-induced NF-kappaB p65 transcriptional activity preincubated for 16 hrs followed by LPS/IFNgamma stimulation and measured after 4 hrs by SEAP reporter gene assay; format: cell-based; conditions: time 20.0 hrs
Method in brief: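 RAW-Blue cells (RAW 264.7-derived, stably expressing an NF-κB/AP-1-inducible secreted embryonic alkaline phosphatase) exposed to inhibitor for 20 h total, with 10 ng/ml LPS plus 10 ng/ml IFNγ added for the final 4 h. Supernatant mixed with QUANTI-Blue medium, 37 °C 1–2 h in the dark, absorbance 630 nm; reported as % of control.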

[9] = test system: RAW264.7; assay: Effect on HDAC3-NFkappaB p65 protein-protein interaction in LPS/IFNgamma-stimulated mouse RAW264.7 cells at 1 uM preincubated for 20 hrs followed by LPS/IFNgamma stimulation and measured after 1 hr by immunoprecipitation analysis; format: cell-based
Method in brief: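 RAW 264.7 cells treated for 20 h, then LPS/IFNγ-stimulated. Lysates rotated 4 h at 4 °C and cleared. NF-κB p65 immunoprecipitated with mouse monoclonal antibody overnight at 4 °C, then Protein A/G agarose for 6 h at 4 °C, followed by washes. Immunoblot for HDAC 3, densitometry normalized to NF-κB p65. Mean ± SD of 3 experiments.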

[10] = test system: HASMC; assay: Antiinflammatory activity in HASMC cells assessed as effect on LPS/IFNgamma-induced IL-6 gene expression at 2 uM […] and measured after 4 hrs by RT-qPCR analysis; format: functional, cell-based; conditions: Homo sapiens
Method in brief: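 HBE cells (passage 73–103) or immortalized hASM cells (2–3 donors, passage 27–35), serum-starved. Then 2 μM RGFP966 for 20 h, with LPS/IFNγ for the last 4 h. Total RNA isolated; RT-qPCR by 2−ΔΔCt, fold change versus LPS/IFNγ control. Mean ± SD of 3–5 independent experiments.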

[11] = biological target: T1, Histone deacetylase 3 (Mus musculus); assay: Effect on HDAC3 nuclear localization in LPS/IFNgamma-stimulated mouse RAW264.7 cells preincubated for 20 hrs followed by LPS/IFNgamma stimulation and measured after 1 hr by Western blot analysis; format: cell-based
Method in brief: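 RAW 264.7 cells treated for 20 h, then 1 h LPS/IFNγ, and fractionated into nuclear and cytosolic parts. Fractions immunoblotted, with PARP-1 and β-actin as internal controls. Densitometry with vehicle control set at 100%. Mean ± SD of 3–4 independent experiments.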

[12] = biological target: T1, Histone deacetylase 3 (Mus musculus); assay: Inhibition of HDAC3 in mouse RAW264.7 cells assessed as effect on histone H3 peptide (KQLATKAAR) acetylation measured after 20 hrs by LC-MS/MS analysis; format: cell-based
Method in brief: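 Histones from RAW 264.7 (20 h treatment) run on 15% SDS-PAGE (7 μg), Coomassie-stained H3/H4 bands excised, destained, and chemically acetylated with acetic anhydride-d6 in 1 M ammonium bicarbonate; endogenous lysine acetylation ratio derived by mass spectrometry from deuterated versus non-deuterated acetyl mass difference.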

Nc1cc(F)ccc1NC(=O)/C=C/c1cnn(C/C=C/c2ccccc2)c1
Activity [1]: inactive | Activity [2]: Non-Toxic | Activity [3]: Active | inhibition [4]: inactive | Activity [5]: inactive | inhibition [6]: inactive | Activity [7]: inactive | inhibition [8]: Active | Activity [9]: inactive | Activity [10]: inactive | Activity [11]: inactive | inhibition [12]: inactive
